In brackets after ≈: the same amount, converted by molar mass. Activity calls are given as the source filed them. The rule behind the calls is not given here.
How the values were obtained:
Enterococcus faecium = assay: Antibacterial activity against Enterococcus faecium 7130724 by broth microdilution method; type: functional
Enterococcus faecalis [1] = assay: Antibacterial activity against Enterococcus faecalis ATCC 29212 by broth microdilution method; type: functional
Summary of the method: (§1)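 Broth microdilution MICs were run per CLSI M07-A8 (2009). The strain panel included C. difficile ATCC 43255, E. faecalis ATCC 29212 and S. pyogenes ATCC BAA-595.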

Staphylococcus aureus [2] = assay: Antibacterial activity against Staphylococcus aureus A4.018 by broth microdilution method; type: functional
Streptococcus pyogenes = assay: Antibacterial activity against Streptococcus pyogenes ATCC BAA-595 by broth microdilution method; type: functional; summary of the method: as §1
[3] = Antibacterial activity against Clostridium difficile ATCC 43255 by broth microdilution method; type: functional; settings: Clostridioides difficile; summary of the method: as §1
Escherichia coli = assay: Inhibition of protein synthesis in Escherichia coli S30 extract at 2 uM after 75 mins by luciferase based luminescence assay relative to GE2270A; type: functional
Staphylococcus aureus [4] = assay: Antibacterial activity against Staphylococcus aureus ATCC 49951 infected in CD1 mouse assessed as mouse survival up to 5 days; type: functional; settings: ATCC 49951, 120 h
Summary of the method: (§2)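 Female CD1 mice (21–25 g) were infected ip with 1 × 10^8 CFU/mouse, 10–100× the minimal lethal dose. E. faecalis NB04025 was given in 50% rat fecal extract and S. aureus ATCC 49951 in 0.9% NaCl. Compound was given by iv tail-vein bolus at 1 and 5 h post-inoculation, at several dose levels (6 mice/group). ED50 with 95% CI was derived by probit analysis of day-5 survival.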

Enterococcus faecalis [5] = assay: Antibacterial activity against Enterococcus faecalis NB04025 infected in CD1 mouse assessed as mouse survival up to 5 days; type: functional; settings: NB04025, 120 h; summary of the method: as §2
[6] = Antibacterial activity against Clostridium difficile ATCC 43255 infected in golden syrian hamster assessed as survival rate at 20 mg/kg, po qd administered days 1 to 5 measured on days 6 to 21; type: functional; settings: Clostridioides difficile
Summary of the method: (§3)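 Golden Syrian hamsters got clindamycin 10 mg/kg sc on day −1. On day 0 they were gavaged with ~7.5 × 10^6 CFU C. difficile ATCC 43255 (0.75 mL). From 24 h post-infection they were dosed orally once daily for up to 5 days (8/dose), in a NaOH/PEG-400/2.5% Cremophor EL solution diluted in pH 7.4 PBS. Vehicle controls were included, and animals were observed twice daily through day 21.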

[7] = tested on: Clostridium difficile ATCC 43255; assay: Antibacterial activity against Clostridium difficile ATCC 43255 infected in golden syrian hamster assessed as decrease in toxin level in cecum after 21 days by ELISA; type: functional; settings: Caecum
Summary of the method: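 In the clindamycin-pretreated, C. difficile-infected hamster model, oral compound was given once daily on days 1–5. Surviving animals were euthanized at study end (day 21). Cecal homogenates were assayed for C. difficile toxins A and B by Tox A/B II ELISA per kit directions.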

[8] = Binding affinity to Escherichia coli GDPNP-labelled EF-Tu by surface plasmon resonance analysis
[9] = tested on: Clostridium difficile ATCC 43255; assay: Antibacterial activity against Clostridium difficile ATCC 43255 infected in po dosed golden syrian hamster assessed as survival rate administered qd for days 1 to 5 measured on after 6 to 21 days; type: functional, organism-based; summary of the method: as §3
[10] = Antibacterial activity against Clostridium difficile ATCC 43255 infected in golden syrian hamster assessed as survival rate at 0.2 mg/kg, po qd administered days 1 to 5 measured on days 6 to 21; type: functional; settings: Clostridioides difficile; summary of the method: as §3
[11] = Antibacterial activity against Clostridium difficile ATCC 43255 infected in golden syrian hamster assessed as survival rate at 2 mg/kg, po qd administered days 1 to 5 measured on days 6 to 21; type: functional; settings: Clostridioides difficile; summary of the method: as §3
[12] = Drug level in Clostridium difficile infected golden syrian hamster cecum at 20 mg/kg, po qd administered for 5 days measured at 1 hr post dose; type: ADME, organism-based, Mesocricetus auratus, Caecum; set-up: dose 20 mg/kg, route oral; settings: read-out: Drug uptake
Summary of the method: (§4)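 C. difficile-infected hamsters received 20 mg/kg orally (0.6 mL at 3.3 mg/mL) once daily for 5 days. At 1 and 3 h after the fifth dose, 3 animals per time point were sampled: plasma (K2-EDTA, cardiac puncture) and cecal contents. Cecal contents were homogenized in PBS/25% acetonitrile (final 1:25 dilution). Samples were protein-precipitated with acetonitrile containing glyburide internal standard.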

[13] = Drug level in Clostridium difficile infected golden syrian hamster cecum at 20 mg/kg, po qd administered for 5 days measured at 3 hrs post dose; type: ADME, organism-based, Mesocricetus auratus, Caecum; set-up: dose 20 mg/kg, route oral; settings: read-out: Drug uptake; summary of the method: as §4
[14] = Plasma concentration in Clostridium difficile infected golden syrian hamster at 20 mg/kg, po qd administered for 5 days measured at 1 hr post dose; type: ADME, organism-based, Mesocricetus auratus; set-up: dose 20 mg/kg, route oral; settings: for concentration at 1 h: golden Syrian, plasma; summary of the method: as §4
[15] = Plasma concentration in Clostridium difficile infected golden syrian hamster at 20 mg/kg, po qd administered for 5 days measured at 3 hrs post dose; type: ADME, organism-based, Mesocricetus auratus; set-up: dose 20 mg/kg, route oral; settings: for Cp: in vivo, 3 h, BLD = below limit of detection; summary of the method: as §4
[16] = Oral bioavailability in Sprague-Dawley rat; type: ADME, organism-based; settings: in vivo
Summary of the method: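 Male Sprague–Dawley rats (220–270 g, N = 2 or 3) were used, including iv dosing. Rats were fasted overnight and for 8 h post-dose. Plasma (K2-EDTA) was protein-precipitated with acetonitrile containing glyburide internal standard and analysed by LC–MS/MS (C18, formic acid water/acetonitrile gradient).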

SMILES	MIC (Enterococcus faecium) [µg/mL]	MIC (Enterococcus faecalis [1]) [µg/mL]	MIC (Staphylococcus aureus [2]) [µg/mL]	MIC (Streptococcus pyogenes) [µg/mL]	MIC [3] [µg/mL]	inhibition at 2 µM (Escherichia coli) [%]	ED50 (Staphylococcus aureus [4]) [mg/kg]	ED50 (Enterococcus faecalis [5]) [mg/kg]	survival at 20 mg/kg [6] [%]	Activity [7]	Kd [8] [nM]	survival at 0.2 mg/kg [10] [%]	survival at 2 mg/kg [11] [%]	concentration at 1 h [12] [µM]	concentration at 3 h [13] [µM]	Cp [15]	concentration at 1 h [14] [µM]	other results
CNC(=O)C[C@@H]1NC(=O)c2csc(n2)-c2ccc(-c3nc(N(CCCCCCC(=O)O)C(=O)O[C@H]4CC[C@H](C(=O)O)CC4)cs3)nc2-c2csc(n2)-c2csc(n2)[C@H]([C@@H](O)c2ccccc2)NC(=O)CNC(=O)c2nc(sc2COC)[C@H](C(C)C)NC(=O)c2nc1sc2C	0.125 (≈ 0.0896 µM)	< 0.06	0.25 (≈ 0.179 µM)	2 (≈ 1.43 µM)	0.06 (≈ 0.043 µM)	67	6.6	1	–	–	–	–	–	–	–	–	–	–
CN[C@H](CC(C)C)C(=O)N[C@H]1C(=O)N[C@@H](CC(N)=O)C(=O)N[C@H]2C(=O)N[C@H]3C(=O)N[C@H](C(=O)N[C@H](C(=O)O)c4cc(O)cc(O)c4-c4cc3ccc4O)[C@H](O)c3ccc(c(Cl)c3)Oc3cc2cc(c3O[C@@H]2O[C@H](CO)[C@@H](O)[C@H](O)[C@H]2O[C@H]2C[C@](C)(N)[C@H](O)[C@H](C)O2)Oc2ccc(cc2Cl)[C@H]1O [VANCOMYCIN]	–	–	–	–	–	–	–	–	25	Active	–	–	–	–	–	–	–	–
CNC(=O)C[C@@H]1NC(=O)c2csc(n2)-c2ccc(-c3nc(NC(=O)[C@H]4CC[C@H](C(=O)O)CC4)cs3)nc2-c2csc(n2)-c2csc(n2)[C@H]([C@@H](O)c2ccccc2)NC(=O)CNC(=O)c2nc(sc2COC)[C@H](C(C)C)NC(=O)c2nc1sc2C	0.06 (≈ 0.048 µM)	0.06 (≈ 0.048 µM)	0.125 (≈ 0.1 µM)	4 (≈ 3.2 µM)	0.06 (≈ 0.048 µM)	30	5.2	0.6	100	Active	43	0	62.5	18	39	BLD	–	Survival [9]: Dose-dependent effect; Cp ([14]; in vivo, 1 h, BLD = below limit of detection): BLD
CNC(=O)C[C@@H]1NC(=O)c2csc(n2)-c2ccc(-c3nc(N(CCCCCC(=O)O)C(=O)O[C@H]4CC[C@H](C(=O)O)CC4)cs3)nc2-c2csc(n2)-c2csc(n2)[C@H]([C@@H](O)c2ccccc2)NC(=O)CNC(=O)c2nc(sc2COC)[C@H](C(C)C)NC(=O)c2nc1sc2C	< 0.06	< 0.06	0.125 (≈ 0.0905 µM)	1 (≈ 0.724 µM)	0.06 (≈ 0.0435 µM)	67	9.6	0.8	–	–	6	–	–	–	–	–	–	–
CNC(=O)C[C@@H]1NC(=O)c2csc(n2)-c2ccc(-c3nc(N(CCCC(=O)O)C(=O)OCCCC(=O)O)cs3)nc2-c2csc(n2)-c2csc(n2)[C@H]([C@@H](O)c2ccccc2)NC(=O)CNC(=O)c2nc(sc2COC)[C@H](C(C)C)NC(=O)c2nc1sc2C	0.5 (≈ 0.381 µM)	0.5 (≈ 0.381 µM)	1 (≈ 0.762 µM)	2 (≈ 1.52 µM)	0.03 (≈ 0.0229 µM)	–	11	11	100	Active	8	0	100	129	72	BLD	0.0639	–
CNC(=O)C[C@@H]1NC(=O)c2csc(n2)-c2ccc(-c3nc(N(CCCCC(=O)O)C(=O)O[C@H]4CC[C@H](C(=O)O)CC4)cs3)nc2-c2csc(n2)-c2csc(n2)[C@H]([C@@H](O)c2ccccc2)NC(=O)CNC(=O)c2nc(sc2COC)[C@H](C(C)C)NC(=O)c2nc1sc2C [LFF-571]	< 0.06	< 0.06	0.125 (≈ 0.0915 µM)	1 (≈ 0.732 µM)	0.03 (≈ 0.022 µM)	67	6.9	2.2	100	Active	6	0	100	61	208	–	0.0448	bioavailability [16]: < 0.1%; concentration at 3 h ([15]; golden Syrian, plasma): 0.0052 µM

Reference: ChEMBL document CHEMBL2062386, “Discovery of LFF571: an investigational agent for Clostridium difficile infection” (J Med Chem, 2012)
